This is an account of results in ChEMBL document CHEMBL2146415, “Antibacterial activities of Groebke-Blackburn-Bienaymé-derived imidazo[1,2-a]pyridin-3-amines” (Bioorg Med Chem, 2012).

Data set [1] is described as follows: Chemical stability in aqueous solution of the compound assessed as N-dealkylated compound formation after 2 weeks by LC-MS analysis. In kind it is physicochemical. Conditions: buffer, 336 h.
In data set [2] the test system is Staphylococcus aureus. Description: Bacteriostatic activity against wild type Staphylococcus aureus ATCC 13709 by CLSI broth microdilution method. In kind it is functional. An outline of the steps:
(§1)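 MIC was determined by CLSI broth microdilution in non-cation-supplemented Mueller-Hinton broth, using OD600 0.5 cultures diluted 10-fold and 2-fold compound dilutions, overnight at 37°C, A600 read-out.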

Another data set relates to Escherichia coli. Put plainly: Antibacterial activity against Escherichia coli ATCC 9637 in presence of 6.6 ug/mL polymyxin B […]. In kind it is functional, organism-based. Put shortly: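 Broth microdilution per CLSI. Mid-log cultures in non-cation-supplemented Mueller-Hinton broth were adjusted to OD600 0.5, diluted 10-fold, and added to equal volumes of 2-fold serially diluted compound. Plates were sealed and incubated overnight at 37°C, then read at A600. MIC was the lowest concentration inhibiting growth. Reference antibiotics were run alongside.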

In the next data set the test system is Streptococcus pyogenes. Put plainly: Bacteriostatic activity against Streptococcus pyogenes clinical isolate by CLSI broth microdilution method. In kind it is functional. Put shortly: as §1
Data set [3] deals with T1, Toll-like receptor 7 (Homo sapiens) (UniProt Q9NYK1).
T1 sequence (whole entry): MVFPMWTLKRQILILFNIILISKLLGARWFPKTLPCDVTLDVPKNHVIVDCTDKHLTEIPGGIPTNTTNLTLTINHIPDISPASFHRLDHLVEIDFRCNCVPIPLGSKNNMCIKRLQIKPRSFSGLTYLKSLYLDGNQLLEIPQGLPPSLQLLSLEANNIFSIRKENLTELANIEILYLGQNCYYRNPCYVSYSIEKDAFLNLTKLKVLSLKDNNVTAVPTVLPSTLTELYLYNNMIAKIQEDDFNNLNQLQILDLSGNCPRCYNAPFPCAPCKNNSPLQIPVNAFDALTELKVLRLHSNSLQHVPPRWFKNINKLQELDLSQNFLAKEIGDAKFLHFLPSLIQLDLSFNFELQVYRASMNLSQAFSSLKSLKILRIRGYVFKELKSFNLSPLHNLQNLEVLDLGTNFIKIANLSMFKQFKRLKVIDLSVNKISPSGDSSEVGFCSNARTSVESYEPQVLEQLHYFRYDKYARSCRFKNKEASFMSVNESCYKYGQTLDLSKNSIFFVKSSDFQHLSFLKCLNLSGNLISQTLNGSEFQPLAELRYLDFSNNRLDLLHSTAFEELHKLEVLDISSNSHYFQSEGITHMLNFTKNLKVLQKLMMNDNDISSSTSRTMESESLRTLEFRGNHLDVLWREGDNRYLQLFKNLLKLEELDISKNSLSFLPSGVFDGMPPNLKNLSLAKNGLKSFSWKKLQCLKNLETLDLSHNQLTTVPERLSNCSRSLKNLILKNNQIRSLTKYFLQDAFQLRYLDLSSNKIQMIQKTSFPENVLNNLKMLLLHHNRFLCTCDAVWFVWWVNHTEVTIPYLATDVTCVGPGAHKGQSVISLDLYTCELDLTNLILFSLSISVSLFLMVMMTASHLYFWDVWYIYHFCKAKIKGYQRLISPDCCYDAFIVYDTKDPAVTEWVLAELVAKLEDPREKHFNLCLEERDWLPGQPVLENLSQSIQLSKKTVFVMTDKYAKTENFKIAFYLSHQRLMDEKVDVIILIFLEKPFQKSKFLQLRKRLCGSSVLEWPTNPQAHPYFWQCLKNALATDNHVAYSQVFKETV
Put plainly: Agonist activity at human TLR7 expressed in HEK293 cells co-transfected with NF-kappaB/sAP gene assessed as induction of NF-kappaB activation up to 250 uM by reporter gene assay. In kind it is functional, cell-based.

Data set [4] concerns Staphylococcus aureus. Put plainly: Bacteriostatic activity against methicillin resistant Staphylococcus aureus ATCC 33591 by CLSI broth microdilution method. In kind it is functional.
The subject of data set [5] is Staphylococcus epidermidis. Description: Bacteriostatic activity against coagulase negative Staphylococcus epidermidis ATCC 35983 by CLSI broth microdilution method. In kind it is functional. An outline of the steps: as §1
The target of data set [6] is T1, Toll-like receptor 7 (Homo sapiens). Description: Antagonist activity at TLR7 expressed in HEK293 cells co-transfected with NF-kappaB/sAP gene assessed as inhibition of gardiquimod-induced NF-kappaB activation up to 250 uM by reporter gene assay. In kind it is functional, cell-based.
In data set [7] the test system is Staphylococcus aureus. Put plainly: Bactericidal activity against methicillin resistant Staphylococcus aureus ATCC 33591 by broth microdilution method. In kind it is functional, organism-based. Put shortly: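 MBC by microdilution subculture: 0.5 μL from each well of the parent MIC plate (MRSA ATCC 33591) diluted into 80 μL fresh Mueller-Hinton broth, incubated overnight at 37°C, absorbance read at 600 nm.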

In brackets after ≈: the same amount, converted by molar mass. Activity calls are given as the source filed them. The rule behind the calls is not given here.

Take `CN(C)CCCNc1c2ccccc2c(-c2nc3ccccn3c2NC(C)(C)CC(C)(C)C)c2ccccc12.Cl`: the Stability result in [1] was “Unstable”.
Take `CC(C)(C)Nc1c(-c2c3ccccc3cc3ccccc23)nc2ccccn12`: the minimum inhibitory concentration (MIC) in the data set with Staphylococcus aureus [2] was 3.91 µg/mL (≈ 10.7 µM); in the data set with Streptococcus pyogenes it was < 10 µg/mL; in the data set on Staphylococcus aureus [4], 3.91 µg/mL (≈ 10.7 µM); in data set [5], 7.81 µg/mL (≈ 21.4 µM). Besides, the outcome (in the data set with Escherichia coli; in [3]; in [6]; in the data set with Staphylococcus aureus [7]) was inactive.
`c1ccc2c(-c3nc4ccccn4c3NC3CCCCC3)c3ccccc3cc2c1`: the minimal inhibitory concentration (MIC) against Staphylococcus aureus [2] was 3.91 µg/mL (≈ 9.99 µM); in the data set with Streptococcus pyogenes, < 10 µg/mL; with Staphylococcus aureus [4], 3.91 µg/mL (≈ 9.99 µM); in data set [5], 7.81 µg/mL (≈ 19.9 µM). Further, the outcome in [3] and in data set [6] was inactive.
Consider `CN(C)CCCNc1ccc2nc(-c3c4ccccc4cc4ccccc34)c(NC(C)(C)CC(C)(C)C)n2c1.Cl`, for which the Stability entry in data set [1] is given as “Unstable”.
